Experimental data reported in ChEMBL document CHEMBL5143669, “Stapled peptides as scaffolds for developing radiotracers for intracellular targets: Preliminary evaluation of a radioiodinated MDM2-binding stapled peptide in the SJSA-1 osteosarcoma model” (Bioorg Med Chem Lett, 2022).

What was measured:
[1] = Biodistribution in Large intestine of athymic mouse xenografted with human SJSA-1 cells at 166.5 kBq, iv after 2 hrs by automated gamma counting method; format: ADME, organism-based; settings: in vivo
Summary of the method: (§1)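 125I-labeled peptide (166.5 kBq in 100 μL) was injected via tail vein into athymic mice bearing flank SJSA-1 xenografts, n = 5 per time point. Tumors, blood and major organs were gamma-counted at 0.5, 2, 6 and 24 h post-injection. Values are %ID/g.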

[2] = Biodistribution in Tumor of athymic mouse xenografted with human SJSA-1 cells at 166.5 kBq, iv after 6 hrs by automated gamma counting method; format: ADME, organism-based, Neoplasm; settings: in vivo
Summary of the method: (§2)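 Athymic mice bearing flank SJSA-1 xenografts received 125I-SIB-labeled peptide (166.5 kBq, 100 μL) by tail vein; groups of five per time point. Tumor, blood and organs were taken at 0.5–24 h and counted by gamma counter; values expressed as %ID/g.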

[3] = Lipophilicity, logD of the compound using n-octanol and phosphate-buffered saline at pH 7.4 by the shake flask method; format: physicochemical
Summary of the method: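 Shake-flask partition of the 125I-labeled peptide between n-octanol and PBS pH 7.4; logD from n = 4.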

[4] = Biodistribution in Thyroid of athymic mouse xenografted with human SJSA-1 cells at 166.5 kBq, iv after 2 hrs by automated gamma counting method; format: ADME, organism-based, Thyroid gland; settings: in vivo; summary of the method: as §2
[5] = Biodistribution in Blood of athymic mouse xenografted with human SJSA-1 cells at 166.5 kBq, iv after 30 mins by automated gamma counting method; format: ADME, organism-based; settings: in vivo, 0.5 h; summary of the method: as §1
[6] = Biodistribution in Muscle of athymic mouse xenografted with human SJSA-1 cells at 166.5 kBq, iv after 2 hrs by automated gamma counting method; format: ADME, organism-based, Muscle tissue; settings: in vivo; summary of the method: as §1
[7] = Biodistribution in Bone of athymic mouse xenografted with human SJSA-1 cells at 166.5 kBq, iv after 2 hrs by automated gamma counting method; format: ADME, organism-based, Bone element; settings: in vivo; summary of the method: as §1
[8] = Biodistribution in Skin of athymic mouse xenografted with human SJSA-1 cells at 166.5 kBq, iv after 2 hrs by automated gamma counting method; format: ADME, organism-based, Skin of body; settings: in vivo; summary of the method: as §1
[9] = Biodistribution in Kidney of athymic mouse xenografted with human SJSA-1 cells at 166.5 kBq, iv after 24 hrs by automated gamma counting method; format: ADME, organism-based; settings: in vivo; summary of the method: as §1
[10] = Biodistribution in Heart of athymic mouse xenografted with human SJSA-1 cells at 166.5 kBq, iv after 30 mins by automated gamma counting method; format: ADME, organism-based; settings: in vivo, 0.5 h; summary of the method: as §1
[11] = Biodistribution in Kidney of athymic mouse xenografted with human SJSA-1 cells at 166.5 kBq, iv after 30 mins by automated gamma counting method; format: ADME, organism-based; settings: in vivo, 0.5 h; summary of the method: as §1
[12] = Drug uptake in MDM2-amplified human SJSA-1 cells expressing wild type p53 at 5 to 50 uM incubated for 30 mins; format: ADME, cell-based; settings: sjsa-1, 0.5 h, dose 5-50 µM
Summary of the method: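 For uptake kinetics, SJSA-1 cells in serum-free RPMI-1640 were incubated 30–120 min with 125I-labeled peptide, with or without 50 μM unlabeled parent peptide. Cells were washed with PBS and lysed, and uptake was normalized to protein (%/mg protein). Triplicates, mean ± SD.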

[13] = Stability in human serum assessed as intact peptide level at 37 degC incubated for 72 hrs by RP-HPLC analysis; format: ADME, cell-free; settings: read-out: Drug uptake
Summary of the method: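 125I-labeled peptide was incubated in human serum at 37 °C for up to 72 h. Aliquots were run by RP-HPLC (RP-18 column, ethanol/0.05 M sodium acetate pH 5.5 gradient, 1 mL/min), and intact peptide was expressed as percentage of injected activity.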

[14] = Biodistribution in Spleen of athymic mouse xenografted with human SJSA-1 cells at 166.5 kBq, iv after 6 hrs by automated gamma counting method; format: ADME, organism-based; settings: in vivo; summary of the method: as §1
[15] = Drug uptake in MDM2-amplified human SJSA-1 cells expressing wild type p53 assessed as initially bound radioactivity incubated for 2 hrs subsequently re-incubating the cells with fresh medium for up to 2 hrs; format: ADME, cell-based; settings: sjsa-1, 2 h
Summary of the method: (§3)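 SJSA-1 cells were loaded with 125I-labeled peptide for 1 h, then reincubated in fresh medium for 0.5–2 h. Cell-retained activity and cumulative release into the supernatant were expressed as percentage of initially bound activity.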

[16] = Biodistribution in Small intestine of athymic mouse xenografted with human SJSA-1 cells at 166.5 kBq, iv after 2 hrs by automated gamma counting method; format: ADME, organism-based; settings: in vivo; summary of the method: as §1
[17] = Biodistribution in Kidney of athymic mouse xenografted with human SJSA-1 cells at 166.5 kBq, iv after 6 hrs by automated gamma counting method; format: ADME, organism-based; settings: in vivo; summary of the method: as §1
[18] = Biodistribution in Stomach of athymic mouse xenografted with human SJSA-1 cells at 166.5 kBq, iv after 6 hrs by automated gamma counting method; format: ADME, organism-based; settings: in vivo; summary of the method: as §2
[19] = Biodistribution in Bone of athymic mouse xenografted with human SJSA-1 cells at 166.5 kBq, iv after 6 hrs by automated gamma counting method; format: ADME, organism-based, Bone element; settings: in vivo; summary of the method: as §1
[20] = Biodistribution in Spleen of athymic mouse xenografted with human SJSA-1 cells at 166.5 kBq, iv after 24 hrs by automated gamma counting method; format: ADME, organism-based; settings: in vivo; summary of the method: as §1
[21] = Biodistribution in Spleen of athymic mouse xenografted with human SJSA-1 cells at 166.5 kBq, iv after 2 hrs by automated gamma counting method; format: ADME, organism-based; settings: in vivo; summary of the method: as §1
[22] = Biodistribution in Kidney of athymic mouse xenografted with human SJSA-1 cells at 166.5 kBq, iv after 2 hrs by automated gamma counting method; format: ADME, organism-based; settings: in vivo; summary of the method: as §1
[23] = Biodistribution in Skin of athymic mouse xenografted with human SJSA-1 cells at 166.5 kBq, iv after 24 hrs by automated gamma counting method; format: ADME, organism-based, Skin of body; settings: in vivo; summary of the method: as §1
[24] = Biodistribution in Brain of athymic mouse xenografted with human SJSA-1 cells at 166.5 kBq, iv after 30 mins by automated gamma counting method; format: ADME, organism-based; settings: in vivo, 0.5 h; summary of the method: as §1
[25] = Drug uptake in MDM2-amplified human SJSA-1 cells expressing wild type p53 assessed as initially bound radioactivity incubated for 1.5 hrs subsequently re-incubating the cells with fresh medium for up to 2 hrs; format: ADME, cell-based; settings: sjsa-1, 1.5 h; summary of the method: as §3
[26] = Biodistribution in Skin of athymic mouse xenografted with human SJSA-1 cells at 166.5 kBq, iv after 6 hrs by automated gamma counting method; format: ADME, organism-based, Skin of body; settings: in vivo; summary of the method: as §1
[27] = Biodistribution in Tumor of athymic mouse xenografted with human SJSA-1 cells at 166.5 kBq, iv after 30 mins by automated gamma counting method; format: ADME, organism-based, Neoplasm; settings: in vivo, 0.5 h; summary of the method: as §2
[28] = Biodistribution in Brain of athymic mouse xenografted with human SJSA-1 cells at 166.5 kBq, iv after 6 hrs by automated gamma counting method; format: ADME, organism-based; settings: in vivo; summary of the method: as §1
[29] = Biodistribution in Lung of athymic mouse xenografted with human SJSA-1 cells at 166.5 kBq, iv after 30 mins by automated gamma counting method; format: ADME, organism-based; settings: in vivo, 0.5 h; summary of the method: as §1
[30] = Drug uptake in MDM2-amplified human SJSA-1 cells expressing wild type p53 at 5 to 50 uM incubated for 1 hr; format: ADME, cell-based; settings: sjsa-1, 1 h, dose 5-50 µM
Summary of the method: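 SJSA-1 cells (MDM2-amplified, wild-type p53) in 24-well plates were incubated 1 h with 125I-labeled peptide in serum-free RPMI-1640, with or without unlabeled parent peptide (5–50 μM) for blocking. They were then washed three times with PBS and lysed; retained activity was normalized to well protein (%/mg protein). Triplicates, mean ± SD.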

[31] = Biodistribution in Thyroid of athymic mouse xenografted with human SJSA-1 cells at 166.5 kBq, iv after 30 mins by automated gamma counting method; format: ADME, organism-based, Thyroid gland; settings: in vivo, 0.5 h; summary of the method: as §2

Drug uptake [1]: 0.24 % ID/g | Drug uptake [2]: 2.11 % ID/g | logD [3]: 1.45 | Drug uptake [4]: 1.14 % ID/g | Drug uptake [5]: 8.33 % ID/g | Drug uptake [6]: 0.24 % ID/g | Drug uptake [7]: 0.33 % ID/g | Drug uptake [8]: 0.88 % ID/g | Drug uptake [9]: 0.63 % ID/g | Drug uptake [10]: 2.52 % ID/g | Drug uptake [11]: 3.06 % ID/g | Drug uptake [12]: 104 %/mg protein | remaining at 72 h [13]: 96% | Drug uptake [14]: 1.99 % ID/g | Drug uptake [15]: 62% | Drug uptake [16]: 2.17 % ID/g | Drug uptake [17]: 2.5 % ID/g | Drug uptake [18]: 1.9 % ID/g | Drug uptake [19]: 0.29 % ID/g | Drug uptake [20]: 0.58 % ID/g | Drug uptake [21]: 1.8 % ID/g | Drug uptake [22]: 2.54 % ID/g | Drug uptake [23]: 0.52 % ID/g | Drug uptake [24]: 0.24 % ID/g | Drug uptake [25]: 66.4% | Drug uptake [26]: 1.22 % ID/g | Drug uptake [27]: 1.8 % ID/g | Drug uptake [28]: 0.2 % ID/g | Drug uptake [29]: 4.27 % ID/g | Drug uptake [30]: 12.4% | Drug uptake [31]: 0.89 % ID/g
SMILES: CC(=O)NC(CCCCNC(=O)c1cccc([125I])c1)C(=O)NCCCCCC(=O)N[C@H](C(=O)N[C@@H](CO)C(=O)N[C@@H](Cc1ccccc1)C(=O)N[C@@]1(C)CCCCCC/C=C/CCC[C@@](C)(C(=O)N[C@@H](CCC(=O)O)C(=O)N[C@@H](CC(N)=O)C(=O)N[C@@H](Cc2ccccc2)C(N)=O)NC(=O)[C@H](CC(C)C)NC(=O)[C@H](CC(C)C)NC(=O)[C@H](C)NC(=O)[C@H](Cc2c[nH]c3ccccc23)NC(=O)[C@H](Cc2ccc(O)cc2)NC(=O)[C@H](CCC(=O)O)NC1=O)[C@@H](C)O (stereo partly specified)
